Measurements published in ChEMBL document CHEMBL1157032, “Synthesis and antimicrobial activity of novel pyrazolo[3,4-d]pyrimidin derivatives” (2010).
Converted amounts (≈) assume the structure as drawn. The source made the active and inactive calls. The rule behind the calls is not given here.

What was measured:
Klebsiella pneumoniae [1] = test: Antimicrobial activity against Klebsiella pneumoniae NCIM 2957 at 10 ug/ml after 24 hrs by agar diffusion method; type: functional
In short: (§1)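 Agar well diffusion on Mueller Hinton agar. Plates were seeded with bacterial suspension in sterile 0.85% saline at 10⁵ cfu/mL. Compound dilutions in 1% DMSO went into 6 mm wells, with DMSO alone as control. Plates were incubated 24 h at 37 ± 0.5 °C, and the zone of inhibition was measured in mm.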

Staphylococcus aureus [2] = test: Antimicrobial activity against Staphylococcus aureus MTCC 96 at 10 ug/ml after 24 hrs by agar diffusion method; type: functional; in short: as §1
Priestia megaterium [3] = test: Antimicrobial activity against Bacillus megaterium MTCC 1684 at 10 ug/ml after 24 hrs by agar diffusion method; type: functional; in short: as §1
Trichoderma viride [4] = test: Antimicrobial activity against Trichoderma viride MTCC 167 at 30 ug/ml after 48 hrs by agar diffusion method; type: functional, organism-based
In short: (§2)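 Agar well diffusion on Sabouraud dextrose agar. Plates were spread with fungal spore suspension in sterile distilled water adjusted to 10⁶ cfu/mL. Compound dilutions in 1% DMSO went into 6 mm wells, with DMSO alone as control. Plates were incubated 48 h at 28 ± 0.2 °C, and the inhibition zone was read in mm.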

Aspergillus flavus [5] = test: Antimicrobial activity against Aspergillus flavus MTCC 2501 at 30 ug/ml after 48 hrs by agar diffusion method; type: functional, organism-based; in short: as §2
Penicillium chrysogenum [6] = test: Antimicrobial activity against Penicillium chrysogenum MTCC 1996 at 30 ug/ml after 48 hrs by agar diffusion method; type: functional, organism-based; in short: as §2
Serratia marcescens [7] = test: Antimicrobial activity against Serratia marcescens MTCC 86 at 10 ug/ml after 24 hrs by agar diffusion method; type: functional; in short: as §1
Candida albicans [8] = test: Antimicrobial activity against Candida albicans MTCC 227 at 30 ug/ml after 48 hrs by agar diffusion method; type: functional, organism-based; in short: as §2
Bacillus subtilis [9] = test: Antimicrobial activity against Bacillus subtilis MTCC 1789 at 10 ug/ml after 24 hrs by agar diffusion method; type: functional; in short: as §1
Pseudomonas aeruginosa [10] = test: Antimicrobial activity against Pseudomonas aeruginosa MTCC 2488 at 10 ug/ml after 24 hrs by agar diffusion method; type: functional; in short: as §1
Aspergillus niger [11] = test: Antimicrobial activity against Aspergillus niger MTCC 1781 at 30 ug/ml after 48 hrs by agar diffusion method; type: functional, organism-based; in short: as §2
Proteus vulgaris [12] = test: Antimicrobial activity against Proteus vulgaris MTCC 1771 at 10 ug/ml after 24 hrs by agar diffusion method; type: functional; in short: as §1
Trichoderma viride [13] = test: Antimicrobial activity against Trichoderma viride MTCC 167 after 48 hrs; type: functional; conditions: MTCC 167, 48 h
In short: (§3)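 Fungal spore suspensions in sterile distilled water were adjusted to 10⁶ cfu/mL, and 0.1 mL was spread on Sabouraud dextrose agar. 6 mm wells were filled with 0.1 mL of compound dilution in DMSO (1% DMSO; DMSO-only control). Plates were incubated 48 h at 28 ± 0.2 °C, and inhibition zones were measured in mm. MIC was the lowest concentration completely inhibiting growth.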

Candida albicans [14] = test: Antimicrobial activity against Candida albicans MTCC 227 after 48 hrs; type: functional; conditions: MTCC 227, 48 h; in short: as §3
Penicillium chrysogenum [15] = test: Antimicrobial activity against Penicillium chrysogenum MTCC 1996 at MIC after 48 hrs by agar diffusion method; type: functional; in short: as §3
Pseudomonas aeruginosa [16] = test: Antimicrobial activity against Pseudomonas aeruginosa MTCC 2488 after 24 hrs; type: functional; conditions: MTCC 2488, 24 h
In short: (§4)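 Agar well diffusion on Mueller Hinton agar seeded with 0.1 mL of a 10⁵ cfu/mL bacterial suspension in 0.85% sterile saline. 6 mm wells received 0.1 mL of each compound dilution in DMSO (1% DMSO; DMSO alone as control). Plates were incubated 24 h at 37 ± 0.5 °C. Read-out was zone of inhibition in mm. MIC was taken as the lowest concentration giving complete growth inhibition.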

Staphylococcus aureus [17] = test: Antimicrobial activity against Staphylococcus aureus MTCC 96 at MIC after 24 hrs by agar diffusion method; type: functional; in short: as §4
Proteus vulgaris [18] = test: Antimicrobial activity against Proteus vulgaris MTCC 1771 after 24 hrs; type: functional; conditions: MTCC 1771, 24 h; in short: as §4
Aspergillus flavus [19] = test: Antimicrobial activity against Aspergillus flavus MTCC 2501 after 48 hrs; type: functional; conditions: MTCC 2501, 48 h; in short: as §3
Bacillus subtilis [20] = test: Antimicrobial activity against Bacillus subtilis MTCC 1789 at MIC after 24 hrs by agar diffusion method; type: functional; in short: as §4
Trichoderma viride [21] = test: Antimicrobial activity against Trichoderma viride MTCC 167 at MIC after 48 hrs by agar diffusion method; type: functional; in short: as §3
Priestia megaterium [22] = test: Antimicrobial activity against Bacillus megaterium MTCC 1684 at MIC after 24 hrs by agar diffusion method; type: functional; in short: as §4
Proteus vulgaris [23] = test: Antimicrobial activity against Proteus vulgaris MTCC 1771 at MIC after 24 hrs by agar diffusion method; type: functional; in short: as §4
Escherichia coli [24] = test: Antimicrobial activity against Escherichia coli MTCC 1650 after 24 hrs; type: functional; conditions: MTCC 1650, 24 h; in short: as §4
Aspergillus niger [25] = test: Antimicrobial activity against Aspergillus niger MTCC 1781 after 48 hrs; type: functional; conditions: MTCC 1781, 48 h; in short: as §3
Penicillium chrysogenum [26] = test: Antimicrobial activity against Penicillium chrysogenum MTCC 1996 after 48 hrs; type: functional; conditions: MTCC 1996, 48 h; in short: as §3
Aspergillus flavus [27] = test: Antimicrobial activity against Aspergillus flavus MTCC 2501 at MIC after 48 hrs by agar diffusion method; type: functional; in short: as §3
Pseudomonas aeruginosa [28] = test: Antimicrobial activity against Pseudomonas aeruginosa MTCC 2488 at MIC after 24 hrs by agar diffusion method; type: functional; in short: as §4
Serratia marcescens [29] = test: Antimicrobial activity against Serratia marcescens MTCC 86 at MIC after 24 hrs by agar diffusion method; type: functional; in short: as §4
Staphylococcus aureus [30] = test: Antimicrobial activity against Staphylococcus aureus MTCC 96 after 24 hrs; type: functional; conditions: MTCC 96, 24 h; in short: as §4
Aspergillus niger [31] = test: Antimicrobial activity against Aspergillus niger MTCC 1781 at MIC after 48 hrs by agar diffusion method; type: functional; in short: as §3
Klebsiella pneumoniae [32] = test: Antimicrobial activity against Klebsiella pneumoniae NCIM 2957 at MIC after 24 hrs by agar diffusion method; type: functional; in short: as §4
Escherichia coli [33] = test: Antimicrobial activity against Escherichia coli MTCC 1650 at MIC after 24 hrs by agar diffusion method; type: functional; in short: as §4
Bacillus subtilis [34] = test: Antimicrobial activity against Bacillus subtilis MTCC 1789 after 24 hrs; type: functional; conditions: MTCC 1789, 24 h; in short: as §4
Priestia megaterium [35] = test: Antimicrobial activity against Bacillus megaterium MTCC 1684 after 24 hrs; type: functional; conditions: MTCC 1684, 24 h; in short: as §4
Serratia marcescens [36] = test: Antimicrobial activity against Serratia marcescens MTCC 86 after 24 hrs; type: functional; conditions: MTCC 86, 24 h; in short: as §4
Candida albicans [37] = test: Antimicrobial activity against Candida albicans MTCC 227 at MIC after 48 hrs by agar diffusion method; type: functional; in short: as §3
Klebsiella pneumoniae [38] = test: Antimicrobial activity against Klebsiella pneumoniae NCIM 2957 after 24 hrs; type: functional; conditions: NCIM 2957, 24 h; in short: as §4

CN(C)[C@@H]1C(O)=C(C(N)=O)C(=O)[C@@]2(O)C(O)=C3C(=O)c4c(O)cccc4[C@@](C)(O)[C@H]3C[C@@H]12 [TETRACYCLINE] gave a zone of inhibition at 10 µg/mL (Klebsiella pneumoniae [1]; NCIM 2957, 24 h, read-out: IZ) of 17 mm, a zone of inhibition at 10 µg/mL (Staphylococcus aureus [2]; MTCC 96, 24 h, read-out: IZ) of 25 mm and a zone of inhibition at 10 µg/mL (Priestia megaterium [3]; MTCC 1684, 24 h, read-out: IZ) of 27 mm. For the same compound, the “inhibition zone (IZ)” value (Trichoderma viride [4]) was “inactive”, the “inhibition zone (IZ)” value (Aspergillus flavus [5]) was “inactive” and the “inhibition zone (IZ)” value (Penicillium chrysogenum [6]) was “inactive”. For the same compound, the zone of inhibition at 10 µg/mL (Serratia marcescens [7]; MTCC 86, 24 h, read-out: IZ) was 15 mm, the “inhibition zone (IZ)” value (Candida albicans [8]) was “inactive” and the zone of inhibition at 10 µg/mL (Bacillus subtilis [9]; MTCC 1789, 24 h, read-out: IZ) was 20 mm. The zone of inhibition at 10 µg/mL (Pseudomonas aeruginosa [10]; MTCC 2488, 24 h, read-out: IZ) was 32 mm, the “inhibition zone (IZ)” value (Aspergillus niger [11]) was “inactive” and the zone of inhibition at 10 µg/mL (Proteus vulgaris [12]; MTCC 1771, 24 h, read-out: IZ) was 20 mm.

With NYSTATIN the “inhibition zone (IZ)” value (Klebsiella pneumoniae [1]) was “inactive”, the “inhibition zone (IZ)” value (Staphylococcus aureus [2]) was “inactive” and the “inhibition zone (IZ)” value (Priestia megaterium [3]) was “inactive”. For the same compound, the inhibition zone (IZ) (Trichoderma viride [4]) was 18 mm, the inhibition zone (IZ) (Aspergillus flavus [5]) was 14 mm and the inhibition zone (IZ) (Penicillium chrysogenum [6]) was 17 mm. The “inhibition zone (IZ)” value (Serratia marcescens [7]) was “inactive”, the inhibition zone (IZ) (Candida albicans [8]) was 17 mm and the “inhibition zone (IZ)” value (Bacillus subtilis [9]) was “inactive”. The “inhibition zone (IZ)” value (Pseudomonas aeruginosa [10]) was “inactive”, the inhibition zone (IZ) (Aspergillus niger [11]) was 14 mm and the “inhibition zone (IZ)” value (Proteus vulgaris [12]) was “inactive”.

With Nc1n[nH]c2nc3scc(-c4ccc(O)cc4)n3c(=O)c12 the MIC (Trichoderma viride [13]) was 250 µg/mL (≈ 835 µM), the MIC (Candida albicans [14]) was 250 µg/mL (≈ 835 µM) and the “inhibition zone (IZ)” value (Penicillium chrysogenum [15]) was 29 mm. For the same compound, the MIC (Pseudomonas aeruginosa [16]) was 50 µg/mL (≈ 167 µM), the “inhibition zone (IZ)” value (Staphylococcus aureus [17]) was 30 mm and the MIC (Proteus vulgaris [18]) was 50 µg/mL (≈ 167 µM). For the same compound, the MIC (Aspergillus flavus [19]) was 250 µg/mL (≈ 835 µM), the “inhibition zone (IZ)” value (Bacillus subtilis [20]) was 12 mm and the “inhibition zone (IZ)” value (Trichoderma viride [21]) was 26 mm. For the same compound, the “inhibition zone (IZ)” value (Priestia megaterium [22]) was “inactive”, the “inhibition zone (IZ)” value (Proteus vulgaris [23]) was 14 mm and the MIC (Escherichia coli [24]) was 50 µg/mL (≈ 167 µM). The MIC (Aspergillus niger [25]) was 250 µg/mL (≈ 835 µM), the MIC (Penicillium chrysogenum [26]) was 250 µg/mL (≈ 835 µM) and the “inhibition zone (IZ)” value (Aspergillus flavus [27]) was 21 mm. For the same compound, the “inhibition zone (IZ)” value (Pseudomonas aeruginosa [28]) was 25 mm, the “inhibition zone (IZ)” value (Serratia marcescens [29]) was 17 mm and the MIC (Staphylococcus aureus [30]) was 50 µg/mL (≈ 167 µM). The “inhibition zone (IZ)” value (Aspergillus niger [31]) was 16 mm, the “inhibition zone (IZ)” value (Klebsiella pneumoniae [32]) was 11 mm and the “inhibition zone (IZ)” value (Escherichia coli [33]) was “inactive”. For the same compound, the MIC (Bacillus subtilis [34]) was 50 µg/mL (≈ 167 µM), the MIC (Priestia megaterium [35]) was 50 µg/mL (≈ 167 µM) and the MIC (Serratia marcescens [36]) was 50 µg/mL (≈ 167 µM). The “inhibition zone (IZ)” value (Candida albicans [37]) was “inactive” and the MIC (Klebsiella pneumoniae [38]) was 50 µg/mL (≈ 167 µM).
